GASC-1 inh: inhibitors of human GASC-1 (JMJD2C) demethylase; GST-JMJD2C(1-420) H3K9me3 demethylation, DELFIA europium; inhibition, % at 2.35 µM; hit rate 0.069% among 330,000; AID 2099;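 active = more than half of a compound's replicate wells show inhibition beyond 50%, single wells judged on their own value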;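 note: signal counts dimethyl H3K9 product captured on neutravidin plate; 0% = median of DMSO wells and 100% = 0.3 times that DMSO median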
Target sequence (Q9H3R0 1-420 limits assumed): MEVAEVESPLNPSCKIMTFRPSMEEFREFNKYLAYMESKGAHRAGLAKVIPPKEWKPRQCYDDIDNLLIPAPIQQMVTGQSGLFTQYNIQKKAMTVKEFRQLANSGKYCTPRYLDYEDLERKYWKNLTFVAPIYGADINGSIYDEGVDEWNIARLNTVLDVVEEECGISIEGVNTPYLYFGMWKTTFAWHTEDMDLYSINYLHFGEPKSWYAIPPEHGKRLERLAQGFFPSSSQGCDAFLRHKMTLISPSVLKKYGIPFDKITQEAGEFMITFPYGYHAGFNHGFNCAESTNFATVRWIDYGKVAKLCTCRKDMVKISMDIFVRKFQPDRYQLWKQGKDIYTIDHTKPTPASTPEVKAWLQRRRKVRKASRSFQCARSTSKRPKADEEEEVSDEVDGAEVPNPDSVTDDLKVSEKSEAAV
Furin inhibitor: inhibitors of human furin; P09958; purified furin, fluorogenic substrate cleavage; inhibition, % at 20 µM or 30 µM; hit rate 0.061% among 220,000; AID 463115; in the data active = inhibition above about 25%
NR2E3 ag-1: NR2E3 (human) agonism. hit rate 0.12% among 320,000. Q9Y5X4. inhibition of corepressor binding, % at 4.78 µM. GST-NR2E3/biotin-RetCOR TR-FRET, 1536-well. AID 2300;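 active = percent inhibition above the cutoff of mean plus 3 SD of all tested compounds, set per screening campaign, cut at about 20% in these data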;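 note: 0% = DMSO wells and 100% = biotin wells as full block of FRET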
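Format: 1536-well format; test system: GST-NR2E3 and biotin-RetCOR proteins; read-out basis: percent inhibition of TR-FRET ratio; timing: 5 h incubation at 4 °C; detection: time-resolved FRET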
EP2 antag: inhibitors of human EP2 prostaglandin E2 receptor. C6 glioma cells expressing human EP2, cAMP TR-FRET; cells stimulated with saturating PGE2. inhibition, % at 25 µM. hit rate 0.52% among 260,000;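 active = percent inhibition above 40 after rounding to a whole number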;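 note: rat C6 glioma host cells with rolipram phosphodiesterase inhibitor present; the protocol text gives 20 µM as final concentration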
NR2E3 ag-2: human photoreceptor-specific nuclear receptor agonism | Q9Y5X4 | CHO-S Gal4-NCOR/VP16-NR2E3 two-hybrid, luciferase | inhibition of corepressor binding, % at 3.98 µM | hit rate 0.35% among 360,000 | AID 602229;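 active = inhibition above the mean of all tested compounds plus 3 SD, cut at about 70% in these data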;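 note: 0% = DMSO with NR2E3 transfected cells and 100% = cells lacking NR2E3 construct; higher means lower luciferase signal from less NR2E3 corepressor binding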
EP2 mod: modulators of human EP2 prostaglandin E2 receptor. P43116. EP2-expressing cells, cAMP HTRF FRET, PGE2 co-stimulation. induction, % at 25 µM. hit rate 0.83% among 260,000;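 active = compounds whose cAMP rise, as percent of the full-agonist control response, exceeds 60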;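 note: rat C6 glioma line stably carrying human EP2 under a CMV promoter; the protocol text gives 20 µM as final concentration; 100% = response of wells given 1 µM PGE2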
NR2E3 ag conf: confirmation of human NR2E3 agonists; CHO-S mammalian two-hybrid NR2E3-NCOR, luciferase luminescence; inhibition, % at 3.98 µM; hit rate 51% among 2,300; shares compounds with NR2E3 ag-2;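 active = average inhibition above a cutoff equal to the mean inhibition of all tested compounds plus one SD, cut at about 70% in these data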;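 note: 0% = DMSO in NR2E3 cells and 100% = DMSO in cells lacking NR2E3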
GAL4-VP16 luc: counter-screen for NR2E3 agonists: GAL4-VP16 reporter inhibitors | shares compounds with NR2E3 ag-2 | CHO-S GAL4-VP16 luciferase reporter, luminescence | inhibition, % at 3.98 µM | hit rate 29% among 2,300 | AID 624379;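 active = mean inhibition above a cutoff equal to the average over all tested compounds plus one standard deviation, cut at about 70% in these data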;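 note: luciferase from a UAS reporter driven by GAL4-VP16 transactivation; 0% = DMSO with VP16-transfected cells and 100% = DMSO with cells lacking VP16; higher means less reporter light so more repression of VP16 activity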
The depositor's hits bear a star; i = inactive; x = not tested or not shown. An excerpt weighted towards active compounds, which were near 1.3% of everything screened.

SMILES | GASC-1 inh | Furin inhibitor | NR2E3 ag-1 | EP2 antag | NR2E3 ag-2 | EP2 mod | NR2E3 ag conf | GAL4-VP16 luc
COc1ccc(NC(=O)O/N=C/c2c(C)nn(C(C)(C)C)c2C)cc1 | -7 | -12 | 1 | 14 | -25 | -49 | x | x
CCc1cccc(OCC(=O)Nc2ccc(C)c(S(=O)(=O)N3CCCCCC3)c2)c1 | 5 | x | -3 | x | -15 | x | x | x
COc1ccc(C2(NC(=O)c3nsc(Cl)c3Cl)CCCCC2)cc1 | x | x | x | 8 | x | -51 | x | x
O=C(NC1CCCCC1)N1CCC(NC(=O)C23CC4CC(CC(C4)C2)C3)CC1 | x | x | x | 6 | x | 5 | x | x
CC(C)C(=O)N1N=C2CCCCC2C1(O)C(F)(F)F (stereo unspecified) | 0 | -27 | -3 | 6 | 4 | 22 | x | x
CCOc1ncccc1C(=O)Nc1ncc(C)s1 | -18 | -7 | -1 | 3 | -15 | 5 | x | x
C=CCN(CC=C)C(=S)NC(=O)c1ccc([N+](=O)[O-])cc1 | -3 | -9 | 3 | 9 | 66 | 18 | -6 | -10
CC(C)(C)c1ccc(CC(=O)N2CCC2(C)C(=O)Nc2ccc3[nH]ncc3c2)cc1 (stereo unspecified) | x | x | x | x | 57 | x | 37 | 45
O=C(O)c1cccc(Cn2c(Cl)c(/C=N/Nc3ccccc3)sc2=O)c1 | 2 | -20 | -5 | 8 | 70 | -55 | 68 | 15
CN(C)c1nc2c(N)ncnc2n1C1OC(CO)C(O)C1O (stereo unspecified) | x | x | x | x | -16 | x | x | x
O=C(NCCc1ccccc1F)c1ccc2c(c1)OCCO2 | 0 | x | 1 | x | 72* | x | 65 | 41
CC1Cc2nc(SCC(N)=O)n(Cc3ccccc3)c(=O)c2S1 (stereo unspecified) | 9 | -22 | -2 | 12 | -20 | 28 | x | x
Cc1ccn2c(Nc3ccccc3)c(-c3ccccn3)nc2c1 | -2 | -9 | -2 | 4 | 68 | 40 | 91* | 64
Cc1ccc(CNS(=O)(=O)c2ccc(-c3cnc(C4CC4)o3)cc2)cc1 | -11 | x | 1 | x | 70* | x | 55 | 35
Cc1ccc(COc2ccc(-c3nnco3)cc2)cc1 | 0 | x | 0 | x | -122 | x | x | x
O=C(Cc1ccc(Br)cc1)Nc1ncc([N+](=O)[O-])s1 | -7 | -13 | 1 | 6 | 72* | -36 | 97* | 60
CCN(CC(=O)NCc1ccc(Cl)cc1)C(=O)c1ccc2cc(OC)ccc2c1 | 0 | x | 8 | x | 51 | x | 28 | 61
Cc1nc(SCC(=O)Nc2nc3ccccc3s2)c(C#N)c(C)c1C | 0 | -10 | 0 | 4 | 93* | -36 | 84* | 81*
CC(C)N(C(=O)CCC1CCCC1)c1nnc(-c2ccc(Cl)cc2)s1 | x | x | x | 3 | x | 20 | x | x
CC(O)(c1cccnc1)c1nc(-c2ccc(F)c(Cl)c2)cs1 (stereo unspecified) | x | x | x | x | 53 | x | 65 | 52
Cc1ccc(C2=NN(C(=O)C(=O)OC(C)(C)C)C(O)(C(F)(F)F)C2)cc1 (stereo unspecified) | x | x | x | 9 | x | -6 | x | x
Cn1ncc(Cl)c1C(=O)N1CCN(c2ccc(Cl)c(Cl)c2)CC1 | -19 | x | 1 | x | 103* | x | 95* | 86*
O=C(N/N=C/c1ccc(O)cc1)c1ccc(COc2cc(Cl)ccc2Cl)o1 | i | -21 | 2 | 27 | 54 | -49 | 42 | -17
CC(=O)c1cn(CCOc2cc(C)ccc2C)c2ccccc12 | -3 | x | 9 | x | 90* | x | 93* | 83*
COc1cccc(C2C(C(=O)c3cc4cccc(OC)c4o3)=C(O)C(=O)N2c2cc(C)on2)c1OC (stereo unspecified) | -6 | -21 | 14 | 31 | -52 | 27 | x | x
SMILES | GASC-1 inh | Furin inhibitor | NR2E3 ag-1 | EP2 antag | NR2E3 ag-2 | EP2 mod | NR2E3 ag conf | GAL4-VP16 luc
O=C(CNc1ccccc1F)Nc1cc(S(=O)(=O)N2CCCCC2)ccc1Cl | 4 | x | 3 | x | -19 | x | x | x
O=C(c1ccco1)N1CCN(S(=O)(=O)c2ccc(Oc3ccccc3)cc2)CC1 | 25 | -12 | 1 | 4 | 49 | -76 | 48 | 66
COc1ccc(-n2ncc3c(=O)n(CC(=O)NCc4cccs4)cnc32)cc1 | x | x | x | 21 | x | 6 | x | x
O=C(NCC(c1ccco1)N1CCCC1)c1ccc(Cl)c(S(=O)(=O)N2CCc3ccccc32)c1 (stereo unspecified) | -3 | x | 1 | x | 61 | x | 50 | 50
Cc1cccc(N2CCN(C(=O)CSCc3c(C)noc3C)CC2)c1C | -5 | -13 | 0 | x | 68 | -38 | 87* | 68
Cc1n[nH]c(C)c1NS(=O)(=O)c1ccc2c(c1)NC(=O)C(C)O2 (stereo unspecified) | x | x | x | 11 | x | -13 | x | x
O=C(Nc1ccc(Cl)cc1)C1CCN(C(=O)c2ccco2)CC1 | -3 | x | 4 | x | -16 | x | x | x
COc1cccc(C2(NC(=O)c3cnccn3)CCCC2)c1 | x | x | x | 4 | x | 5 | x | x
COc1ccc(NC(=O)Nc2ccc(Cc3ccncc3)cc2)c(OC)c1 | -4 | -25 | 1 | 9 | 51 | 3 | 29 | 15
O=C(NC1CCCCC1)NC1CC2CCCC(C1)N2Cc1ccc(F)cc1 (stereo unspecified) | x | x | x | 10 | x | -58 | x | x
CCS(=O)(=O)N1CCC(Cn2nc(-c3ccc(OC)c(OC)c3)ccc2=O)CC1 | x | x | x | x | x | 6 | x | x
CCCCC(=O)N/N=C/c1ccc(Sc2cccc3cccnc23)o1 | 0 | -3 | -1 | 12 | 86* | -39 | -33 | -18
Cc1cc(Cl)ccc1OC(C)C(=O)Nc1ccc(C(=O)Nc2ccccc2C(=O)O)cc1 (stereo unspecified) | 9 | x | 4 | x | 53 | x | 10 | 32
O=C(NCc1cccnc1)/C(=C/c1ccc(-c2ccc(Cl)cc2)o1)S(=O)(=O)c1ccccc1 | -7 | -12 | -1 | 8 | 90* | 15 | 47 | -31
CC1CCN(c2nc3c(c(=O)[nH]2)CCN(Cc2ccc(N4CCCC4)cc2)C3)CC1 | x | x | x | x | x | -66 | x | x
Cc1n(CC(O)COc2ccc(C(C)C)cc2)c2ccccc2[n+]1C (stereo unspecified) | x | x | x | 2 | x | -218 | x | x
CCOC(=O)c1cnc(-n2nc(C)cc2C)nc1NC1CCCC1 | -1 | -11 | 2 | 7 | 94* | 35 | 30 | 0
Cc1ccc2c(c1)-c1cc(C)nn1C(c1ccc(N(C)C)cc1)N2 (stereo unspecified) | x | x | x | 8 | x | 34 | x | x
NC(=S)N/N=C/c1c(O)ccc2ccccc12 | 0 | -13 | -2 | 8 | 75* | -30 | 2 | 10
C/C(=N\NC(=S)Nc1cccc(C)c1)c1cccc(N)c1 | -8 | -25 | 0 | 5 | -39 | 13 | x | x

Screening results as filed in PubChem.
